Measurements from ChEMBL document CHEMBL3779881, “Property Focused Structure-Based Optimization of Small Molecule Inhibitors of the Protein-Protein Interaction between Menin and Mixed Lineage Leukemia (MLL)” (J Med Chem, 2016).
Activity calls are given as the source filed them. The calls are words filed in the database; no cut-off is given here.

Tests used:
MV4-11 [1] = test: Growth inhibition of human MV4-11 after 7 days by MTT assay; type: functional; details: MV4-11, 168 h
Procedure, shortened: (§1)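 Cells in RPMI-1640/10% FBS/pen-strep/NEAA, seeded at 1×10^5/mL (MOLM-13, MV4;11) or 2×10^5/mL (HL-60), treated with compound or 0.25% DMSO for 7 days at 37 °C. Medium changed on day 4 with cell density reset and compound resupplied. MTT absorbance read at 570 nm; 2–3 experiments in quadruplicate, mean ± SD.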

MOLM-13 = test: Growth inhibition of human MOLM13 after 7 days by MTT assay; type: functional; details: MOLM-13, 168 h; procedure, shortened: as §1
HL-60 = test: Growth inhibition of human HL60 after 7 days by MTT assay; type: functional; details: HL-60, 168 h; procedure, shortened: as §1
[2] = target: T1, Menin/Histone-lysine N-methyltransferase 2A (Mus musculus) (UniProt O88559+P55200); test: Inhibition of menin-MLL interaction in MLL-AF9 transformed mouse bone marrow cells assessed as induction of cell differentiation measured as decreased nuclei to cytoplasm ratio at 0.5 uM after 7 days by Cytospin/Wright-Giemsa staining assay
T1 sequence (O88559 whole entry, looked up): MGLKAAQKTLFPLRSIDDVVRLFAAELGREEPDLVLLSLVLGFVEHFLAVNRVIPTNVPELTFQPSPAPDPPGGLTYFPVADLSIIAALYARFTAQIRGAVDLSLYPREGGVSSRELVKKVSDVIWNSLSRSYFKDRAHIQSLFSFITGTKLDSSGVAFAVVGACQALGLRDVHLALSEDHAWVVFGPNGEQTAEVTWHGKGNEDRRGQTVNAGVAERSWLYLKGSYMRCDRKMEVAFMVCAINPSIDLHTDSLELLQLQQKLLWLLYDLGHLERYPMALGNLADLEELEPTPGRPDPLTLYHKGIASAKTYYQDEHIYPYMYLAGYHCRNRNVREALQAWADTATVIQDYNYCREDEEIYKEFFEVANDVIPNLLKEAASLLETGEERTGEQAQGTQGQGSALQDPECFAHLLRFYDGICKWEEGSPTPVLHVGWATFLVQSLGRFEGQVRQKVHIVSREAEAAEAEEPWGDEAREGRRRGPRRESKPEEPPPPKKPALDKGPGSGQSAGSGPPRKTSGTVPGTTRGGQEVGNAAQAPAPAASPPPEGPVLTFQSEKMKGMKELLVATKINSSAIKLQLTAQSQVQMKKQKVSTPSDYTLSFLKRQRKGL
T1 sequence (P55200 whole entry, looked up): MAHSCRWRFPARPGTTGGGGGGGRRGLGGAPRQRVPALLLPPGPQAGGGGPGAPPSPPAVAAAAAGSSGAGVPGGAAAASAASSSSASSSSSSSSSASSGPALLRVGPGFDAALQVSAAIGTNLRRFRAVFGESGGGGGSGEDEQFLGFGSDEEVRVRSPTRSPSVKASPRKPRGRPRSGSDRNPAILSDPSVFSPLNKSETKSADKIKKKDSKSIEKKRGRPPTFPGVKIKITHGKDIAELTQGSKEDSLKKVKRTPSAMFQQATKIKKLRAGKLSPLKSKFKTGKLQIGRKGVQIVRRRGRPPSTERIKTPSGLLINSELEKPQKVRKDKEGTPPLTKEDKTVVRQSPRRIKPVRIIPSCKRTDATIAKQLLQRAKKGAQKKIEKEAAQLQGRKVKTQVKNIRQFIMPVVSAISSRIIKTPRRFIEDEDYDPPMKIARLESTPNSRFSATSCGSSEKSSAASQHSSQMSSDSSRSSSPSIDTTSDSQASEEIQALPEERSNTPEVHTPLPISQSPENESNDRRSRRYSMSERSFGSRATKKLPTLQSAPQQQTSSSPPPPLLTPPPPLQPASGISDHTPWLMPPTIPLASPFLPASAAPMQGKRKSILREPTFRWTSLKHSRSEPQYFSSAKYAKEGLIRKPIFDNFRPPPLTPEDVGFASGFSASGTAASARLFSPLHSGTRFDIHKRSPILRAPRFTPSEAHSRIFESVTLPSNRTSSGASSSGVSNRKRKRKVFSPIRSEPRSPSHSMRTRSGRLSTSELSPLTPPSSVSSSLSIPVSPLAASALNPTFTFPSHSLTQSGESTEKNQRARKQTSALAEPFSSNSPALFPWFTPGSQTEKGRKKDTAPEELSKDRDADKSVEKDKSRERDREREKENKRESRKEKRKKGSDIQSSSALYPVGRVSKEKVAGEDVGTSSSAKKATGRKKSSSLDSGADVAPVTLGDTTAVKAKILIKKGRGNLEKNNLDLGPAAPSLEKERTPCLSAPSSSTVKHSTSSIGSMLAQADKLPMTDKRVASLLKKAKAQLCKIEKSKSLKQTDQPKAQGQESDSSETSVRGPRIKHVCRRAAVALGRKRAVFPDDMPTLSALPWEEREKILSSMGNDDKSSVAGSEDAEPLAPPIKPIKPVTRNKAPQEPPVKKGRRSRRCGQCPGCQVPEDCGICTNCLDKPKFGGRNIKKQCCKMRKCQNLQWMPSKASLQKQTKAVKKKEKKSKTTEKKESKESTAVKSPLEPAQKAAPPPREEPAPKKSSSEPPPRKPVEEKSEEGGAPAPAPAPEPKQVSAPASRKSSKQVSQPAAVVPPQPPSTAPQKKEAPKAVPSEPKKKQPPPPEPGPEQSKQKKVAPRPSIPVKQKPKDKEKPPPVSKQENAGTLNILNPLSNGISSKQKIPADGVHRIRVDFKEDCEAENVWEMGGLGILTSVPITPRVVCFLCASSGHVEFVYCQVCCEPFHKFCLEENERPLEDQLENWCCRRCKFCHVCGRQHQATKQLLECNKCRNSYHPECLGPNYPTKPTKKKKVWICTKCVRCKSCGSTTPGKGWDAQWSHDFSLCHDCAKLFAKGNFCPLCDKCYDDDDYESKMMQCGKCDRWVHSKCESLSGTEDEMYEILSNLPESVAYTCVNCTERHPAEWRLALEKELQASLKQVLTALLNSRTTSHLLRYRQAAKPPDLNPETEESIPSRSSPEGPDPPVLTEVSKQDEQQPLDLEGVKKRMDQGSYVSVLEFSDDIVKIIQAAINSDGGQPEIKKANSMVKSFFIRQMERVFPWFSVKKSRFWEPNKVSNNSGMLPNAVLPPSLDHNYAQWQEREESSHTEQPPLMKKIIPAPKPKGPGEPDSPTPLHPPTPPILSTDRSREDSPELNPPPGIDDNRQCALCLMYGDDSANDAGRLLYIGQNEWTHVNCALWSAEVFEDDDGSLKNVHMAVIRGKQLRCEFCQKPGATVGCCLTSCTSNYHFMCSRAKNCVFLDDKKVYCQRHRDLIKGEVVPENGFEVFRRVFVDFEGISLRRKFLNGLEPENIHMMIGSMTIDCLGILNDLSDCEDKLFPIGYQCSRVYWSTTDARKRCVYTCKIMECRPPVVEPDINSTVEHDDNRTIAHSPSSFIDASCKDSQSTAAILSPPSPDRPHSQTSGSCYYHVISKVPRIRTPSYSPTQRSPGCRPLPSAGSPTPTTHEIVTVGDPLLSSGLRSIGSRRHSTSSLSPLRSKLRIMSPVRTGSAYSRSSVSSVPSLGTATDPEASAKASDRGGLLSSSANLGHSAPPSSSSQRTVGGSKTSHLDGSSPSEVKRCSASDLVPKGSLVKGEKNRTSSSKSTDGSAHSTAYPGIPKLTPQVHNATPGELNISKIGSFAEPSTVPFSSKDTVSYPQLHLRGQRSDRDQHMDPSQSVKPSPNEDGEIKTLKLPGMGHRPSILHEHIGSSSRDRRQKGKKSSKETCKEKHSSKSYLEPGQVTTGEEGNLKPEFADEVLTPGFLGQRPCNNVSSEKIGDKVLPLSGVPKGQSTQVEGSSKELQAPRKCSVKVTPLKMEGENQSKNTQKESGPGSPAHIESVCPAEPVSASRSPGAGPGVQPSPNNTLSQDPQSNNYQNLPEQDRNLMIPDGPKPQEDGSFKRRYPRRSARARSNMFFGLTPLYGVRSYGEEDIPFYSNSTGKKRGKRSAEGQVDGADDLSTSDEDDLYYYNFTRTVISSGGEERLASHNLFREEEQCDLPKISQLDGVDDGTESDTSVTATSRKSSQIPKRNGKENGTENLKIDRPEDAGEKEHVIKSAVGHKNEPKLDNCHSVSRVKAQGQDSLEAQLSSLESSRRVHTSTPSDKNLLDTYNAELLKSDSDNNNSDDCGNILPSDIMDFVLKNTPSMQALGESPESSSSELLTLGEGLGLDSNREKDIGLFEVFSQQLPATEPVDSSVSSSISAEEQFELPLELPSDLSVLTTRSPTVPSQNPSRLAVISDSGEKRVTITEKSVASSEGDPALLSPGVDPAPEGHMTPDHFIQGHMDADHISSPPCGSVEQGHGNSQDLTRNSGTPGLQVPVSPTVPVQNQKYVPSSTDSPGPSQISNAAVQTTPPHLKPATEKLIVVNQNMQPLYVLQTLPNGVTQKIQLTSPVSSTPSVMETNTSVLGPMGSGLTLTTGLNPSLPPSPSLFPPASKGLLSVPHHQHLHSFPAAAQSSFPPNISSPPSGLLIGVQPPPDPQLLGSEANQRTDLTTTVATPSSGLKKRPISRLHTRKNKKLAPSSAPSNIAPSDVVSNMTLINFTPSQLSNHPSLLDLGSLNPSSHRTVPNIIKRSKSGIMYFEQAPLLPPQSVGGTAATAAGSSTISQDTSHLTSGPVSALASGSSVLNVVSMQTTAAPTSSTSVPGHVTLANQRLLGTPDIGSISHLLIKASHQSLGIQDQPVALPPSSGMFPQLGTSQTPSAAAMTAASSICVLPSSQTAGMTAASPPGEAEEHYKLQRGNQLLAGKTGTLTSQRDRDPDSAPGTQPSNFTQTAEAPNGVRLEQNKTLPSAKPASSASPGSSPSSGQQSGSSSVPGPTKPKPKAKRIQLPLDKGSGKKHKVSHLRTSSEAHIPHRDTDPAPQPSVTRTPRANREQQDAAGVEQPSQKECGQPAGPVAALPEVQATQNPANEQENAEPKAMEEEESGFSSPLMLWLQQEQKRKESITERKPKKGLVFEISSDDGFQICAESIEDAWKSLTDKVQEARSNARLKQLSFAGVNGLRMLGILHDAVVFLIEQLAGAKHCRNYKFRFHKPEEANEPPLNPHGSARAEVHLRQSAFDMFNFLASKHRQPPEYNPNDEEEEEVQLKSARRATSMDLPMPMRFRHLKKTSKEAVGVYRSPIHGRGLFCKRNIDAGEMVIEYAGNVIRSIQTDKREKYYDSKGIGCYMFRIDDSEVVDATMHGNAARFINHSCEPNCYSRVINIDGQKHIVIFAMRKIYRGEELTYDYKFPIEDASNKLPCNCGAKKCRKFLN
Procedure, shortened: (§2)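 MLL-AF9 transduced mouse bone marrow cells seeded at 3×10^5/mL, treated with compound or 0.25% DMSO at 37 °C, 5% CO2 for 7 days; cytospins stained with Wright–Giemsa and scored for morphology.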

[3] = target: T1, Menin/Histone-lysine N-methyltransferase 2A (Mus musculus); test: Inhibition of menin-MLL interaction in MLL-AF9 transformed mouse bone marrow cells assessed as induction of cell differentiation measured as multilobed nuclei at 0.5 uM after 7 days by Cytospin/Wright-Giemsa staining assay; procedure, shortened: as §2
[4] = target: T1, Menin/Histone-lysine N-methyltransferase 2A (Mus musculus); test: Inhibition of menin-MLL interaction in MLL-AF9 transformed mouse bone marrow cells assessed as induction of cell differentiation measured as highly vacuolated cytoplasm at 0.5 uM after 7 days by Cytospin/Wright-Giemsa staining assay; procedure, shortened: as §2
[5] = target: T1, Menin/Histone-lysine N-methyltransferase 2A (Mus musculus); test: Inhibition of menin-MLL interaction in MLL-AF9 transformed mouse bone marrow cells assessed as induction of cell differentiation measured as upregulation of Itgam expression level at 0.12 to 0.5 uM after 6 days by qRT-PCR analysis
Procedure, shortened: (§3)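 MLL-AF9 transformed murine bone marrow cells treated 6 days, then qRT-PCR. Hoxa9 and Meis1 normalised to β-actin; Itgam normalised to 18S rRNA; each referenced to DMSO-treated cells; mean ± SD, n = 2.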

[6] = target: T1, Menin/Histone-lysine N-methyltransferase 2A (Mus musculus); test: Inhibition of menin-MLL interaction in MLL-AF9 transformed mouse bone marrow cells assessed as downregulation of Hoxa9 expression level at 100 nM after 6 days by qRT-PCR analysis; procedure, shortened: as §3
[7] = target: T1, Menin/Histone-lysine N-methyltransferase 2A (Mus musculus); test: Inhibition of menin-MLL interaction in MLL-AF9 transformed mouse bone marrow cells assessed as downregulation of Meis1 expression level at 0.12 to 0.5 uM after 6 days by qRT-PCR analysis; procedure, shortened: as §3
MV4-11 [8] = test: Antitumor activity against human MV4-11 cells xenografted in CB17 SCID mouse assessed as tumor growth inhibition at 45 mg/kg, ip qd administered for 2 weeks; type: functional; details: MV4-11, ip, 336 h, read-out: TGI
Procedure, shortened: (§4)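 MV4;11 cells in serum-free medium mixed 1:1 with Matrigel; 5×10^6 cells injected subcutaneously into the right flank of female mice aged 4–6 weeks. Dosing began at ~100 mm³ tumours; mice randomised, once-daily ip injections of vehicle or compound for 2 weeks.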

Mus musculus [9] = test: Toxicity in CB17 SCID mouse xenografted with human MV4-11 cells assessed as reduction in body weight at 45 mg/kg, ip qd administered for 2 weeks; type: organism-based; parameters: scale not given: the % may be the effect or the level left; details: in vivo, 336 h; procedure, shortened: as §4
Menin = target: T2, Menin (Homo sapiens, UniProt O00255); test: Binding affinity to menin (unknown origin)
T2 sequence (O00255 whole entry): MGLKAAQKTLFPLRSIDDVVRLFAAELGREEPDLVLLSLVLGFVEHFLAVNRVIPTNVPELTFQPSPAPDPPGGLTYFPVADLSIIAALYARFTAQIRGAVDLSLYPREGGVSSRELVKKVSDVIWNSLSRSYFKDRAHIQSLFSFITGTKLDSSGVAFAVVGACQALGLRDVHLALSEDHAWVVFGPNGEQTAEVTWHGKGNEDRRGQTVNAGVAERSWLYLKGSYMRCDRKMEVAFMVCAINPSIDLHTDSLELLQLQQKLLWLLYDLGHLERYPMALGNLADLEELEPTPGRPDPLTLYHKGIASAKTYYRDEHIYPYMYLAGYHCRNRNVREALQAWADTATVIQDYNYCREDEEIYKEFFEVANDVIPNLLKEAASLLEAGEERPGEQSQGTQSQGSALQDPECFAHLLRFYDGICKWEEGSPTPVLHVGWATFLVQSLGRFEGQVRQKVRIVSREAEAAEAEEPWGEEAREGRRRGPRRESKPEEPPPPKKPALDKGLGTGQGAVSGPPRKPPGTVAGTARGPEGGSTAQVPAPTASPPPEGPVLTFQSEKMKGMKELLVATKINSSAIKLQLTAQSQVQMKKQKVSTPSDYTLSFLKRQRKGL

Plasma = test: Drug metabolism in C57BL/6 mouse plasma assessed as glucuronidation at 15 mg/kg, iv after 24 hrs by LC-MS/MS analysis; type: ADME, organism-based; details: in vivo
Procedure, shortened: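 Female C57BL/6 mice given 15 mg/kg iv in 25% DMSO/25% PEG-400/50% PBS; serial plasma samples analysed by the same LC-MS/MS procedure as the PK work to detect glucuronide conjugates.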

[10] = target: Menin/Histone-lysine N-methyltransferase MLL (Homo sapiens, UniProt O00255); test: Inhibition of menin-MLL interaction (unknown origin) after 1 hr by fluorescence polarization assay; type: protein assay
[11] = Growth inhibition of MLL-AF9 transformed mouse bone marrow cells after 7 days by MTT assay; type: functional; details: Bone marrow cell, 168 h
[12] = Growth inhibition of Hoxa9/Meis1 transformed mouse bone marrow cells after 7 days by MTT assay; type: functional; details: Bone marrow cell, 168 h
Bone marrow cell = test: Selectivity index, ratio of GI50 for Hoxa9/Meis1 transformed mouse bone marrow cells to GI50 for MLL-AF9 transformed mouse bone marrow cells; type: functional
Mus musculus [13] = test: Tmax in C57BL/6 mouse plasma at 30 mg/kg, po after 24 hrs by LC-MS/MS analysis; type: ADME, organism-based; details: in vivo
Procedure, shortened: (§5)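 Female C57BL/6 mice dosed iv at 15 mg/kg or orally at 30 mg/kg in 25% DMSO/25% PEG-400/50% PBS (v/v). Serial 50 μL blood samples collected over 24 h (8 h in one experiment), spun to plasma; concentrations by validated LC-MS/MS in positive-ion MRM mode; parameters from noncompartmental analysis.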

Mus musculus [14] = test: Cmax in C57BL/6 mouse plasma at 30 mg/kg, po after 24 hrs by LC-MS/MS analysis; type: ADME, organism-based; parameters: dose 30 mg/kg, route oral; details: in vivo; procedure, shortened: as §5
Mus musculus [15] = test: AUC in C57BL/6 mouse at 15 mg/kg, iv after 24 hrs by LC-MS/MS analysis; type: ADME, organism-based; parameters: dose 15 mg/kg, time < 24 hr, route intravenous; details: in vivo; procedure, shortened: as §5
Mus musculus [16] = test: AUC in C57BL/6 mouse at 30 mg/kg, po after 24 hrs by LC-MS/MS analysis; type: ADME, organism-based; parameters: time < 24 hr, dose 30 mg/kg, route oral; details: in vivo; procedure, shortened: as §5
Mus musculus [17] = test: Half life in C57BL/6 mouse at 15 mg/kg, iv after 24 hrs by LC-MS/MS analysis; type: ADME, organism-based; details: in vivo; procedure, shortened: as §5
[18] = Clearance in C57BL/6 mouse at 15 mg/kg, iv after 24 hrs by LC-MS/MS analysis; type: ADME, organism-based; details: in vivo; procedure, shortened: as §5
Mus musculus [19] = test: Volume of distribution at steady state in C57BL/6 mouse at 15 mg/kg, iv after 24 hrs by LC-MS/MS analysis; type: ADME, organism-based; details: in vivo; procedure, shortened: as §5
Mus musculus [20] = test: Oral bioavailability in C57BL/6 mouse at 30 mg/kg after 24 hrs by LC-MS/MS analysis; type: ADME, organism-based; details: in vivo; procedure, shortened: as §5
Mus musculus [21] = test: Oral bioavailability in C57BL/6 mouse at 30 mg/kg after 8 hrs by LC-MS/MS analysis; type: ADME, organism-based; details: in vivo; procedure, shortened: as §5
[22] = Half life in CD-1 mouse liver microsomes at 1 uM after 3 to 60 mins by LC-MS/MS analysis; type: ADME
Mus musculus [23] = test: Tmax in C57BL/6 mouse plasma at 30 mg/kg, po after 8 hrs by LC-MS/MS analysis; type: ADME, organism-based; details: in vivo; procedure, shortened: as §5
Mus musculus [24] = test: Cmax in C57BL/6 mouse plasma at 30 mg/kg, po after 8 hrs by LC-MS/MS analysis; type: ADME, organism-based; parameters: dose 30 mg/kg, route oral; details: in vivo; procedure, shortened: as §5
Mus musculus [25] = test: AUC in C57BL/6 mouse at 15 mg/kg, iv after 8 hrs by LC-MS/MS analysis; type: ADME, organism-based; parameters: time < 8 hr, dose 15 mg/kg, route intravenous; details: in vivo; procedure, shortened: as §5
Mus musculus [26] = test: AUC in C57BL/6 mouse at 30 mg/kg, po after 8 hrs by LC-MS/MS analysis; type: ADME, organism-based; parameters: dose 30 mg/kg, time < 8 hr, route oral; details: in vivo; procedure, shortened: as §5
Mus musculus [27] = test: Half life in C57BL/6 mouse at 15 mg/kg, iv after 8 hrs by LC-MS/MS analysis; type: ADME, organism-based; details: in vivo; procedure, shortened: as §5
[28] = Clearance in C57BL/6 mouse at 15 mg/kg, iv after 8 hrs by LC-MS/MS analysis; type: ADME, organism-based; details: in vivo; procedure, shortened: as §5
Mus musculus [29] = test: Volume of distribution at steady state in C57BL/6 mouse at 15 mg/kg, iv after 8 hrs by LC-MS/MS analysis; type: ADME, organism-based; details: in vivo; procedure, shortened: as §5
[30] = Efflux ratio of apparent permeability from […] side in human Caco2 cells at 10 uM after 2 hrs by LC-MS/MS analysis; type: ADME, cell-based; details: caco-2, 2 h

Compound: N#Cc1cc2cc(CN3CCC(Nc4ncnc5sc(CC(F)(F)F)cc45)CC3)c(O)cc2n1Cc1cn[nH]c1
- GI50 (MV4-11 [1]): 175 nM
- GI50 (MOLM-13): 268 nM
- GI50 (HL-60): > 6 µM
- inhibition [2]: Active
- inhibition [3]: Active
- inhibition [4]: Active
- inhibition [5]: Active
- inhibition [6]: 50%
- inhibition [7]: Active
- inhibition in vivo at 45 mg/kg (MV4-11 [8]): 80%
- Activity (Mus musculus [9]): < 10%
- Kd (Menin): 6.5 nM
- Drug metabolism (Plasma): metabolite_detected
- IC50 [10]: 21 nM
- GI50 [11]: 83 nM
- GI50 [12]: 9 µM
- RatioGI50 (Bone marrow cell): 108
- Tmax (Mus musculus [13]): 2 h
- Cmax (Mus musculus [14]): 4572 ng/mL
- AUC (Mus musculus [15]): 17897 ng·h/mL
- AUC (Mus musculus [16]): 18090 ng·h/mL
- t1/2 (Mus musculus [17]): 1.6 h
- clearance [18]: 14 mL/min/kg
- Vdss (Mus musculus [19]): 2347 mL/kg
- F (Mus musculus [20]): 51%

Compound: COc1cc2c(cc(C#N)n2Cc2cn[nH]c2)c(C)c1CN1CCC(Nc2ncnc3sc(CC(F)(F)F)cc23)CC1
- F (Mus musculus [21]): 1%
- IC50 [10]: 12 nM
- GI50 [11]: 180 nM
- GI50 [12]: 4.2 µM
- RatioGI50 (Bone marrow cell): 23
- t1/2 [22]: 55 min
- Tmax (Mus musculus [23]): 2 h
- Cmax (Mus musculus [24]): 101 ng/mL
- AUC (Mus musculus [25]): 16235 ng·h/mL
- AUC (Mus musculus [26]): 383 ng·h/mL
- t1/2 (Mus musculus [27]): 1.4 h
- clearance [28]: 15 mL/min/kg
- Vdss (Mus musculus [29]): 1837 mL/kg

Compound: N#Cc1cc2cc(CN3CCC(Nc4ncnc5sc(CC(F)(F)F)cc45)CC3)ccc2n1CC(N)=O
- Ratio [30]: > 90
- IC50 [10]: 25 nM
- GI50 [11]: 780 nM
- GI50 [12]: 25 µM
- RatioGI50 (Bone marrow cell): 32
- t1/2 [22]: 54 min
